# Source: PubChem BioAssay
# Compounds with a hit are over-represented: about 4.9% of the library has one in this group of screens.
# NF-kB expr up: NF-kB expression increase, human neuronal cells | NF-kB reporter expression; hits give high values | fold change at 12.5 µM | hit rate 1.6% among 190,000 | AID 1239; in the data active = fold change above about 3.3
# STAT1 activator: activators of IFN-gamma induced STAT1 signaling; NIH 3T3 STAT1-luciferase reporter, luminescence; 100% = IFN-gamma alone, no compound; activation (% of control), % at 5.5 µM; hit rate 2.6% among 200,000;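 active = activation above the screen-wide mean activation plus 3 SD, cut at about 130% in these data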;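 note: raw ratio to IFN-gamma control signal so 100% means no change and 0% no light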
# STAT1 inh: reduces IFN-gamma driven STAT1 reporter signal | NIH 3T3 STAT1-luciferase reporter, luminescence | inhibition, % at 5.5 µM | hit rate 0.35% among 200,000;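 active = inhibition above a set limit, the mean inhibition across all tested compounds plus 3 SD, cut at about 34% in these data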;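 note: 0% = IFN-gamma with DMSO and 100% = IFN-gamma with 300 µM nifuroxazide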
# STAT3 inh: reduces IL-6 driven STAT3 reporter signal. U3A cells, IL-6 STAT3-luciferase reporter, luminescence; host cell line lacks STAT1. AID 862. inhibition, % at 5.5 µM. hit rate 0.89% among 190,000;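 active = inhibition above the mean inhibition across all screened compounds plus 3 SD, cut at about 44% in these data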;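 note: 0% = DMSO only wells and 100% = 100 µM nifuroxazide control wells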
# STAT3 act: activators of IL-6 induced STAT3 signaling. activation (% of control), % at 5.6 µM. U3A cells, IL-6 STAT3-luciferase reporter, luminescence; 100% = signal with IL-6 EC80 alone. hit rate 0.91% among 190,000;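 active = activation above the screen-wide mean of compound activation plus 3 SD, cut at about 130% in these data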;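 note: 0% = background luminescence of wells with medium and substrate only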
#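 Assay system – human STAT1-deficient U3A cells with stable STAT3-luciferase reporter · Also added – IL-6 (33 ng/mL) · Schedule – compound 1 h, then IL-6 6 h at 37 °C · Technique – reporter luminescence signal · Evaluation – % activation versus median of IL-6-stimulated wells · Benchmarks – IL-6-only wells as 100% reference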
# APP 5'UTR act: activates APP 5'UTR luciferase reporter | AID 1276 | activation, % at 2 µM | SH-SY5Y APP 5'UTR luciferase reporter, luminescence; zero percent = DMSO vehicle wells | hit rate 1% among 190,000;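 active = activation above a set limit, based on mean plus 3 SD of controls, cut at about 140% in these data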
# STAT1 activ conf: confirmation of STAT1 signaling activators | AID 1262 | shares compounds with STAT1 activator | NIH 3T3 STAT1-luciferase reporter, IFN-gamma potentiation, luminescence; 100% = IFN-gamma EC80 alone, no compound | hit rate 97% among 1,200 | activation (% of control), % at 5.7 µM;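 active = activation above a set limit carried over from the earlier primary STAT1 screen, cut at about 140% in these data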;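 note: simple ratio to median IFN-gamma plus DMSO wells so 0% means no light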
# NFkB act: counter-screen for STAT1 activators: NF-kappaB activation | HEK293T NF-kB luciferase reporter, TNF-alpha stimulated, luminescence; 100% = TNF-alpha with vehicle only | hit rate 43% among 1,200 | activation (% of control), % at 5.7 µM | shares compounds with STAT1 activator;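 active = activation above the mean of solvent-only control wells plus 3 SD, set per campaign, cut at about 130% in these data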;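 note: TNF-alpha given at a submaximal dose yielding about 80% of full reporter signal; values are well signal over median control so 100% means no change and 0% no light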
# STAT3 act 2: human STAT3 activation in STAT1 activator counter-screen | U3A cells STAT3-luciferase reporter, IL-6, luminescence; cells lack STAT1; 100 = IL-6 alone, no compound effect | hit rate 46% among 1,200 | shares compounds with STAT1 activator | activation (% of control), % at 5.7 µM | AID 1316;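 active = activation above the solvent-only control well mean plus 3 SD, set per plate batch, cut at about 110% in these data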;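 note: 0% = no luminescence and 100% = median IL-6 plus DMSO wells; higher means more STAT3 reporter activation so hits are non-selective activators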
# * marks the source's active call; other numbers are inactive results; / = no result shown.
SMILES,NF-kB expr up,STAT1 activator,STAT1 inh,STAT3 inh,STAT3 act,APP 5'UTR act,STAT1 activ conf,NFkB act,STAT3 act 2
O=C(COC(=O)c1ccc([N+](=O)[O-])s1)NCc1ccccc1,1.1,98,2,-3,98,16,/,/,/
CCOc1ccc(NC(=O)CC2SC(=O)N(c3ccccc3)C2=O)cc1 (configuration not stated),1.5,102,-4,-12,113,-13,/,/,/
COc1ccc(-c2ccn(-c3cccc(F)n3)n2)cc1,0.87,154*,-59,-10,110,138*,178*,133,122*
O=C(CNC(=O)c1ccccc1Cl)OC1CCOC1=O (configuration not stated),1.1,94,4,4,99,-7,/,/,/
COc1cc(CN2CCCC(CO)(Cc3cccc(Cl)c3)C2)cc2c1OCO2 (configuration not stated),1.1,99,0,0,104,-18,/,/,/
O=c1[nH]c2ccccc2nc1Cc1ccccc1,0.91,98,2,12,92,-19,/,/,/
Cc1ccc2oc(-c3ccc(C)c(NC(=S)NC(=O)c4cccs4)c3)nc2c1,3.4*,154*,-59,-21,113,222*,145*,119,132*
O=C(NCC(O)c1ccc([N+](=O)[O-])cc1)c1cccc(S(=O)(=O)N2CCCC2)c1 (configuration not stated),0.95,95,4,2,103,-1,/,/,/
CCC(=O)Nc1ccc2c(c1)ncn2-c1ccc(C)cc1,2.6,162*,-71,10,96,103,183*,136*,135*
CC(C)(C)c1nnc2cccc(Cl)n12,1.1,108,-11,4,100,-12,/,/,/
CCCCOc1ccc(-c2csc(N)n2)cc1[N+](=O)[O-],5.4*,156*,-63,-10,106,142*,192*,141*,110
CC(C)N=C(NS(=O)(=O)NC(=O)c1ccccc1)c1ccccc1,1.1,103,-4,24,87,-15,/,/,/
CCOC(=O)/C=C/COc1ccccc1[N+](=O)[O-],2.1,154*,-58,-4,107,40,146*,119,100
CC(OC(=O)c1ccncc1)C(=O)NC1CCCC1 (configuration not stated),1.2,107,-9,2,108,-6,/,/,/
O=C(Oc1ccc2ccccc2c1Cl)N1CCCCCC1,5.1*,174*,-81,3,102,133,211*,118,141*
COc1cc(CNc2nnnn2C)ccc1OCc1c(F)cccc1Cl,1.1,104,-5,6,100,11,/,/,/
Cc1ccc2nc(SC(C)C(=O)Nc3cccc([N+](=O)[O-])c3)[nH]c2c1 (configuration not stated),1.7,91,10,-9,106,-5,/,/,/
C=CCSc1nnc2c(n1)[nH]c1c(C)cccc12,2.4,154*,-60,31,76,119,176*,118,89
Cc1ccc(-c2cc(N)n(-c3ccc(F)cc3)n2)cc1,2.9,155*,-64,8,97,70,142*,113,97
COc1cc(/C=N/NC(=O)CN2CCCCC2)ccc1OCc1ccc(Br)cc1,4.5*,176*,-85,-17,113,134,178*,136*,119*
COc1ccc(Nc2oc(-c3cccs3)nc2C#N)cc1,2.4,151*,-56,8,95,72,160*,120,94
Cc1ccc2nc(N3C(=O)C(O)=C(C(=O)c4cc5ccccc5o4)C3c3cccs3)sc2c1 (configuration not stated),3.7*,154*,-56,-2,110,160*,162*,124,123*
O=c1oc2ccc(Br)cc2cc1-c1nc2ccccc2o1,1.2,103,-4,0,103,2,/,/,/
COc1ccc(CCNC(=O)Cn2c(=O)oc3ccccc32)cc1OC,1.2,105,-5,2,102,-11,/,/,/
COC(=O)C1SCC2C(=O)N(Cc3ccccc3)CC(=O)N21 (configuration not stated),0.98,92,8,15,91,17,/,/,/
SMILES,NF-kB expr up,STAT1 activator,STAT1 inh,STAT3 inh,STAT3 act,APP 5'UTR act,STAT1 activ conf,NFkB act,STAT3 act 2
CC(C)(C)C(=O)Nc1ccc(C(=O)OC2CCCCC2)cc1,3.6*,162*,-67,-37,128,133,219*,145*,133*
Cc1ccc2nc(-c3ccc(NC(=O)CSc4ccccc4)cc3)[nH]c2c1,3.5*,163*,-70,10,99,88,198*,108,107
O=C(Nc1nc2ccccc2s1)c1ccc(OCC2CCCO2)cc1 (configuration not stated),1.6,177*,-87,19,86,122,248*,103,97
O=C(COC(=O)c1cc(=O)[nH]c2ccccc12)Nc1nc(-c2ccccc2)cs1,1.3,124,-27,11,96,37,/,/,/
Cc1ccc(-n2[nH]c(C)c(C=NC34CN5CN(CN(C5)C3)C4)c2=O)cc1C,1,99,1,-4,104,3,/,/,/
O=C(c1ccc(-c2cccc(Cl)c2Cl)o1)N1CCOCC1,4.5*,162*,-72,4,101,108,201*,143*,115*
Cc1nn(-c2ccccc2)c(C)c1/C=N/NC(=O)c1cc(-c2cccs2)[nH]n1,0.65,101,-1,-37,128,-93,/,/,/
Cc1cccc(-c2nc(C#N)c(NC3CCCCC3)o2)c1,2.8,156*,-62,-9,108,136*,174*,132,118*
CCOC(=O)c1cnc(SCCc2ccccc2)nc1N,6.9*,165*,-71,4,100,190*,189*,131,119*
CC(CNC(=O)c1cc(Cl)ccc1[N+](=O)[O-])NC(=O)c1cc(Cl)ccc1[N+](=O)[O-] (configuration not stated),1.2,100,0,1,103,11,/,/,/
N#Cc1sc2nc3c(cc2c1N)CCCC3,1.1,111,-12,25,81,0,/,/,/
COc1ccc(Cn2c(C3CC3)nc3ccc(NC(=O)c4ccco4)cc3c2=O)cc1,1.3,152*,-56,9,99,102,183*,133,140*
O=C(O)c1ccc(N=NN2CCCCCC2)cc1,1.8,157*,-64,-9,105,84,166*,116,120*
CCN(CC)c1ccc(N=Nc2nn(C)c(C)c2[N+](=O)[O-])cc1,5.7*,178*,-88,21,82,142*,222*,140*,107
